Measurements published in the EternaBench riboswitch data.

Tested on: MS2 coat protein
Assay: apparent Kd, MS2 coat protein; higher = weaker binding; RNA-MaP array; FMN 200 µM where present
In short: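 Binding was read on Illumina sequencing-chip clusters where stalled E. coli RNA polymerase had transcribed each design. A titration of SNAP-549-labelled MS2 coat protein began at 0.7 or 1.5 nM and doubled to 3 µM, once without ligand and once with constant ligand, in 100 mM Tris-HCl pH 7.5, 80 mM KCl, 4 mM MgCl2, BSA, DTT, yeast tRNA and Tween-20. The apparent Kd is the median of filtered per-cluster binding-curve fits, based on green signal normalised to red-channel RNA signal and control-cluster median Fmax.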

[1] = designed as: ON switch for flavin mononucleotide, no ligand
[2] = ligand present: flavin mononucleotide, designed as: ON switch for flavin mononucleotide
[3] = designed as: OFF switch for flavin mononucleotide, no ligand
[4] = ligand present: flavin mononucleotide, designed as: OFF switch for flavin mononucleotide

Row | Sequence | apparent Kd [1] [nM] | apparent Kd [2] [nM] | apparent Kd [3] [nM] | apparent Kd [4] [nM]
1 | GGGUACAUCGGAGGAUAUCAUGUAAAGACAUGAGGAUCACCCAUGUCGAUGGAGACAUCGGAGAUUGAGAAGGCCGAUGUACCG | 26.4 | 6.19 |  | 
2 | GGGACGAAAGUCGAACGAUGUAGCAGAAGGACAUGAGGAUCACCCAUGUCAGCUGUAACAGCCAUGUAGGAUAUGCUACAUCCC |  |  | 4.61 | 5.96
3 | AAAAAAAAAAGGCAGGAUAUCCAAAAAAAAACAUGAGGAUCACCCAUGUAAAAAAAAAAAAAGUGGGAGAAGGGCCAAAAAAAAAA | 45.3 | 15.6 |  | 
4 | AAGUAGGAAGGAUAUACAUGGAUAUACAUUCAUGUGGACCUACAUGAGGAUCACCCAUGUAGAAGGUCCUAAUA |  |  | 18.1 | 12.1
5 | GCUAGACGUCGAGGAUAUGGGUGUGCGAGUCUUGGCACUGGACAUGAGGAUCACCCAUGUCGCUUCCAGAAGGCGACGUCCCUA | 38.6 | 6.39 |  | 
6 | CAGUACUGAGGAUAUACAUGAGGAUCACCCAUGUGUUCCAGCUAGGUAACUAGCAAAAGUAGAAGGCAGUACUG |  |  | 23.6 | 321
7 | AAAAAACAUGAGGAUCACCCAUGUGAGGAUAUCGAAAAGUCAAAGAAAAAGACGAAAACGAGAAGGCACAAAAA |  |  | 53.8 | 65.8
8 | GGAGAGGUAGGAUAUGGAGCUUAGAACAUGAGGAUCACCCAUGUAGGACCACAUGAUUUGCCAGAAGGACCAGUCC |  |  | 421 | 558
9 | AACGCUAAAGGAUAUACAUGAGGAUCACCCAUGUUGAGGAAGGUUAGAUGAGGAGUAAGUAGAAGGUUAGACGA |  |  | 29.2 | 25.7
10 | UGUUGUUCAGGAUAUGAUGUAUAAUACAUGAGGAUCACCCAUGUAGAUCCUGAAUUGGCGUCAGAAGGGAAUGUUG |  |  | 19.3 | 21.9
11 | GGGCAAAAGUAGAAGGGAUAUACGAAAAGUAUAUCAGGAUAUACAUGAGGAUCACCCAUGUUCUAAAAGUGAUAGUCCUCCCUA |  |  | 33.3 | 262
12 | UGUUGUAUUACAGGAUAUCUAUGAUUUAUAUUUAGAGAAGGGUAUUCACAUGAGGAUCACCCAUGUAUAUACGAGGAAGUUGUG | 48.7 | 55.9 |  | 
13 | CAGUAUUUCGAAGGAUAUGGUUACAUGAGGAUCACCCAUGUAUUUUUUGUGAUCUUAAAAUUGAUCCAGAAGGUCGUAUAACUG |  |  | 101 | 232
14 | GGUCUAGGCGAAGGAUAUCCGUCGCGAGAUACUGGAGAAGGUCGCCUUGAUACAUGAGGAUCACCCAUGUGGCGGGUGAACCAA |  |  | 98.5 | 19.3
15 | ACUGGUCGAGGAUAUACAUGAGGAUCACCCAUGUGGUUACGUGACGAUAGUCACGAAUGUAGAAGGCGACCAGU |  |  | 236 | 652
16 | UUGCCACAUGAGGAUCACCCAUGUGAGGAUAUGGCCUGUUUGGCGUGUGCUGGCUCUGUCAGAAGGCGCGUGGG |  |  | 31.8 | 37.5
17 | GUGACACAUGAGGAUCACCCAUGUGAGGAUAUGAUACUAUGUACUUCGGUACAUAGUAUCAGAAGGCACAGUGA |  |  | 50.2 | 119
18 | AAGCCACAUGAGGAUCACCCAUGUAUUUGACAGCGAGGAUAUGGGCCGCCAUGACGAGCACCAGAAGGCGCUGGUA | 20.9 | 16.3 |  | 
19 | CUGGUGUGAGGAUAUCAGGGCACGCCCAAGGGCGUACCAAAUGAGAAGGCACAUGAGGAUCACCCAUGUGGGAC |  |  | 36.5 | 160
20 | GCUGGACAAGGAUAUGCAUUCGUGCUUCGGCACGUAAGGUCACAUGAGGAUCACCCAUGUAGAAGGUGUCCAGC |  |  | 18.6 | 34
21 | CUUUUGUGAGGAUAUUAGUAGUAAAUAAAUAAAAUUACUACUUAGAAGGCACAUGAGGAUCACCCAUGUUCCUC |  |  | 26.9 | 219
22 | AGAGAAUAGUCAGGAUAUGAGAAUAGAUAGAGCUCAGAAGGGACACAUGAGGAUCACCCAUGUGAAGUCUUGAGGCUGCGUGGA |  |  | 14.8 | 14.2
23 | ACUAGAUGCGUGAAAUAACACAUGAGGAUCACCCAUGUGACACAGGAUAUAACCAGAUCAGAAAGUUAGAAGGGUGAGCACGCA | 39.2 | 21.2 |  | 
24 | AUGAGUGUAAUGAUAGAGCCACUGCAGGAUAUCACAUGAGGAUCACCCAUGUGUCAGCCUCGGAGUGAGAAGGGCGGUUUCUUA |  |  | 5.65 | 9.7
25 | GGAUCGAAUGUGAGGAUAUACCACUGGAUACAGUGGUAGAAGGCACAUGAGGAUCACCCAUGUCUCUACGAUCC |  |  | 19.6 | 111
26 | AUCUUUAACAUAGGAUAUAGUAUGAAGGUUUAUUUAGAAGGAUGUCACAUGAGGAUCACCCAUGUAAUAGGAUUACCCAUGUAU |  |  | 29.8 | 21.9
27 | GAACCUAAGUCAGGAUAUGUCUAAGAAAACUGACAUGAGGAUCACCCAUGUGAAUGUAAAGCAUGGCAGAAGGGAUAUGGGUGG | 171 | 315 |  | 
28 | AAGAACAACCAGAAGGCAAGGCAAACAUGAGGAUCACCCAUGUAAUAUUUGAGGAUAUGGGUUCGACGUGGUCUAAAGUCAGGU | 120 | 14.1 |  | 

Row | Sequence | apparent Kd [1] [nM] | apparent Kd [2] [nM] | apparent Kd [3] [nM] | apparent Kd [4] [nM]
29 | AGGGCGGGAGGAUAUCCAAUAUAUGACAUGAGGAUCACCCAUGUUUCCACUCGUACCUCCGGAGAAGGCCCGCCCA |  |  | 24.4 | 22.3
30 | CAGGAUAGAGGAUAUGCAUAGAUACAGAUUCAUGUAAUCCUACAUGAGGAUCACCCAUGUAGAAGGCUAUCCUG |  |  | 15.1 | 35
31 | UCUAUGAAGAUUCGUCAAUACAGUUAGGAUAUGAGAUACAUGAGGAUCACCCAUGUGCAUGUGGAUUAGAAGGAACAAUUAUCU |  |  | 33.2 | 30.8
32 | GUAUGAGCGAUAGGAUAUACUGAGAUUGAAUGGGUAGAAGGAUCACUUGUGUGGAAGACAUGAGGAUCACCCAUGUUACGGGCC | 20.7 | 62.6 |  | 
33 | UCGCUCCGUGUAGGAUAUCGCCGUUCUACUCGGCGAGAAGGACAUGAGGAUCACCCAUGUAUGUUAUUAUCACGUGUGGCGCGC |  |  | 18.5 | 29.5
34 | ACCUCACAUGAGGAUCACCCAUGUUAGGAUAUCUCGAUGCUCCACGGGCGGUAGCAUCAGAGAAGGAACGUGCU |  |  | 23.9 | 21.5
35 | AAGUAGAUCCGAGGAUAUACAUAGCGGAAACGCAACAUGAGGAUCACCCAUGUAGAAGGCGGAUCUACAGGUACUAAAGUACCA |  |  | 7.77 | 13.5
36 | ACGCGUUGGGAGAAGGUACAUUAAAUUAGUUUAACAUGAGGAUCACCCAUGUAAGGAUAUCCCAUCGUGUAAUAUUAUACAGCA |  |  | 10.2 | 12.2
37 | AAUAACAGAGGAUAUACUGUUUUAUGUAUUUAUUAUUUUAAACAUGAGGAUCACCCAUGUAGAAGGCUGAUUAA |  |  | 30.2 | 27
38 | UUGUUGUAUGUAGGAUAUGCGUAUUAUUAUUAUGCAGAAGGACAUGAGGAUCACCCAUGUAUAUUAUUAUUAUAUAUUAUAUAU |  |  | 26.9 | 56.1
39 | UCAGGCUUCGAGAAGGACAUGAGGAUCACCCAUGUUAAUUUGAAGCAGCCGUGAGGCUGCAUCAUGUAGGAUAUCGGAGUCUGC |  |  | 6.17 | 10.2
40 | CAUUAUUAUCGAGGAUAUCCUAUUGAAAUUCUGGGAGAAGGCGGACUCAACAUGAGGAUCACCCAUGUGGGACGGAUGCUAGGA |  |  | 18.5 | 15.4
41 | UGGUACUAGGGAGGAUAUGGGAAGAUACAUGAGGAUCACCCAUGUCUAAGAAUGCCGAGAGGCAACUAGAAGGCCCUAGUACCU | 98.3 | 496 |  | 
42 | UGGCUACAUGAGGAUCACCCAUGUCAGGAUAUGCCGUCGGCUUGCGUUCGUCGUUCGGGUAGAAGGGACUGCGG |  |  | 85.3 | 106
43 | UUAUUUUGUCAAGGAUAUGUAAUAUAGAUUAGAAAACAUGAGGAUCACCCAUGUAUAUGGUGGGAACAGAAGGUGAAUGGUUUA |  |  | 196 | 161
44 | ACAUGCAUAGCGAUAUGAUCGAGAGAUCAUGUCGCAAAAUUUAGAAGGACAUGAGGAUCACCCAUGUAGGAUAUGGGAGCAUGA | 43.8 | 12.9 |  | 
45 | UUGGACGUCGUAGGAUAUGUAGGAUAUUCCUACAUGAGGAUCACCCAUGUUGACAUUGAAGAAGGACAGAAGGACGAUGUCCAU | 87.7 | 5.02 |  | 
46 | AAUUGACACGUAGGAUAUCGAUCUAUAUUAACACGAGAAGGACGUACAUGAGGAUCACCCAUGUUUAAUGGAGUAGAUAAGUUG |  |  | 112 | 257
47 | AACAUGUGAGGAUAUUUAAGAAAAGAAAAGAAAGAAAAGAAAAAGAAGGCACAUGAGGAUCACCCAUGUAAGAA |  |  | 24.8 | 35.9
48 | GUCAGCUCGUGAGGAUAUACAACACUGCUUCGGCAGUGUAUUAAGAUCACAUGAGGAUCACCCAUGUAGAAGGCAGGAGCUGAU |  |  | 15.7 | 250
49 | AGUGUCAUCGAGAAGGCCUUAAGAACAUGAGGAUCACCCAUGUAACAUGGGAGGAUAUCGAUGAUACAGCUACGUUUCGUAGCA | 12.4 | 5.21 |  | 
50 | UCCGGGUGCCAGAAGGGAGAUGGUUCGGAGGUCUCAGGAUAUGGCACAUGAGGAUCACCCAUGUGUUUACGUAAUUACAUGAGA |  |  | 20.9 | 21.6
51 | UUGUUAUAUGUAGGAUAUGCAUAUUAUUAUUAUGCAGAAGGACAUGAGGAUCACCCAUGUGUAUUGUUAUUAUAUAUUAUAUAU |  |  | 22.3 | 29.5
52 | GCUAGAAGCGUGAAAUAUCACAUGAGGAUCACCCAUGUGACACAGGAUAUAACAAUAUCAGAAGGUUAGAAGGGUGAACACGCC | 119 | 32.9 |  | 
53 | AUUUCGACCACAGGAUAUGUUUGACCGAUACUUACAGAAGGGUGGUCCACGCGCACAAGCACAUGAGGAUCACCCAUGUAACGA | 20.1 | 60.7 |  | 
54 | GUCAGCUCGUGAGGAUAUACAACACUGCUUCGGCAGUGUAUAAAGAUCACAUGAGGAUCACCCAUGUAGAAGGCACGAGCUGAU |  |  | 15.2 | 213
55 | UGGUUGUCAGGAUAUACGUUUUUUAACUUUUGUUUUAUAUUGUAGAAGGGACAUGAGGAUCACCCAUGUUACGU |  |  | 25.2 | 27.1
